In brackets after ≈: the same amount, converted by molar mass.
Legend:
Format in all cases: functional
[1] = test system: Staphylococcus aureus; test: Antibacterial activity against methicillin-sensitive Staphylococcus aureus 08-2 after 18 to 24 hrs by twofold serial dilution method
Procedure, shortened: (§1)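 Standard twofold serial agar dilution method on agar media for MIC determination. Screened against representative Gram-positive and Gram-negative strains. Levofloxacin and GMFX served as control drugs.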

[2] = test system: Staphylococcus epidermidis; test: Antibacterial activity against methicillin-resistant Staphylococcus epidermidis 09-3 after 18 to 24 hrs by twofold serial dilution method; procedure, shortened: as §1
[3] = test system: Enterococcus faecium; test: Antibacterial activity against Enterococcus faecium 08-2 after 18 to 24 hrs by twofold serial dilution method
Procedure, shortened: (§2)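 MIC determined by the standard twofold serial dilution method on agar media, screening against Gram-positive and Gram-negative strains. Levofloxacin and gemifloxacin were run alongside as reference drugs.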

[4] = test system: Pseudomonas aeruginosa; test: Antibacterial activity against Pseudomonas aeruginosa 09-33 after 18 to 24 hrs by twofold serial dilution method; procedure, shortened: as §2
[5] = test system: Pseudomonas aeruginosa; test: Antibacterial activity against Pseudomonas aeruginosa ATCC 27853 after 18 to 24 hrs by twofold serial dilution method; procedure, shortened: as §2
[6] = test system: Pseudomonas aeruginosa; test: Antibacterial activity against Pseudomonas aeruginosa 09-34 after 18 to 24 hrs by twofold serial dilution method; procedure, shortened: as §2
[7] = test system: Klebsiella pneumoniae; test: Antibacterial activity against Klebsiella pneumoniae 09-21 after 18 to 24 hrs by twofold serial dilution method; procedure, shortened: as §2
[8] = test system: Streptococcus pneumoniae; test: Antibacterial activity against Streptococcus pneumoniae 08-2 after 18 to 24 hrs by twofold serial dilution method; procedure, shortened: as §2
[9] = test system: Staphylococcus aureus; test: Antibacterial activity against methicillin-resistant Staphylococcus aureus 08-1 after 18 to 24 hrs by twofold serial dilution method; procedure, shortened: as §1
[10] = test system: Enterococcus faecalis; test: Antibacterial activity against Enterococcus faecalis 08-12 after 18 to 24 hrs by twofold serial dilution method; procedure, shortened: as §2
[11] = test system: Klebsiella pneumoniae; test: Antibacterial activity against Klebsiella pneumoniae 09-23 after 18 to 24 hrs by twofold serial dilution method; procedure, shortened: as §2
[12] = test system: Staphylococcus epidermidis; test: Antibacterial activity against methicillin-sensitive Staphylococcus epidermidis 09-3 after 18 to 24 hrs by twofold serial dilution method; procedure, shortened: as §1
[13] = test system: Enterococcus faecalis; test: Antibacterial activity against Enterococcus faecalis 08-10 after 18 to 24 hrs by twofold serial dilution method; procedure, shortened: as §2
[14] = test system: Staphylococcus epidermidis; test: Antibacterial activity against methicillin-resistant Staphylococcus epidermidis 09-4 after 18 to 24 hrs by twofold serial dilution method; procedure, shortened: as §1
[15] = test system: Escherichia coli; test: Antibacterial activity against Escherichia coli 08-21 after 18 to 24 hrs by twofold serial dilution method; procedure, shortened: as §2
[16] = test system: Escherichia coli; test: Antibacterial activity against Escherichia coli 08-22 after 18 to 24 hrs by twofold serial dilution method; procedure, shortened: as §2
[17] = test system: Pseudomonas aeruginosa; test: Antibacterial activity against Pseudomonas aeruginosa 09-35 after 18 to 24 hrs by twofold serial dilution method; procedure, shortened: as §2
[18] = test system: Staphylococcus epidermidis; test: Antibacterial activity against methicillin-sensitive Staphylococcus epidermidis 09-6 after 18 to 24 hrs by twofold serial dilution method; procedure, shortened: as §1
[19] = test system: Klebsiella pneumoniae; test: Antibacterial activity against Klebsiella pneumoniae 09-22 after 18 to 24 hrs by twofold serial dilution method; procedure, shortened: as §2
[20] = test system: Escherichia coli; test: Antibacterial activity against Escherichia coli ATCC 25922 after 18 to 24 hrs by twofold serial dilution method; procedure, shortened: as §2
[21] = test system: Streptococcus pneumoniae; test: Antibacterial activity against Streptococcus pneumoniae 08-4 after 18 to 24 hrs by twofold serial dilution method; procedure, shortened: as §2
[22] = test system: Staphylococcus epidermidis; test: Antibacterial activity against methicillin-resistant Staphylococcus epidermidis 09-2 after 18 to 24 hrs by twofold serial dilution method; procedure, shortened: as §1
[23] = test system: Pseudomonas aeruginosa; test: Antibacterial activity against Pseudomonas aeruginosa 09-32 after 18 to 24 hrs by twofold serial dilution method; procedure, shortened: as §2
[24] = test system: Enterococcus faecium; test: Antibacterial activity against Enterococcus faecium 08-7 after 18 to 24 hrs by twofold serial dilution method; procedure, shortened: as §2
[25] = test system: Staphylococcus aureus; test: Antibacterial activity against Staphylococcus aureus ATCC […] after 18 to 24 hrs by twofold serial dilution method; procedure, shortened: as §2

| Structure (SMILES) | MIC [1] | MIC [3] | MIC [4] | MIC [5] | MIC [6] | MIC [7] | MIC [8] | MIC [9] | MIC [10] | MIC [11] | MIC [12] | MIC [13] | MIC [14] | MIC [15] | MIC [16] | MIC [17] | MIC [18] | MIC [19] | MIC [20] | MIC [21] | also measured |
| --- | --- | --- | --- | --- | --- | --- | --- | --- | --- | --- | --- | --- | --- | --- | --- | --- | --- | --- | --- | --- | --- |
| CO/N=C1\CN(c2c(F)cc3c(=O)c(C(=O)O)cn4c3c2OC[C@@H]4C)CC1/C(N)=N\O (some centres undefined) | 4 mg/L (≈ 9.23 µM) | > 128 mg/L | > 128 mg/L | 32 mg/L (≈ 73.8 µM) | > 128 mg/L | > 128 mg/L | 0.25 mg/L (≈ 0.577 µM) | 0.25 mg/L (≈ 0.577 µM) | > 128 mg/L | > 128 mg/L | 0.25 mg/L (≈ 0.577 µM) | > 128 mg/L | 0.25 mg/L (≈ 0.577 µM) | > 128 mg/L | > 128 mg/L | 128 mg/L (≈ 295 µM) | 0.25 mg/L (≈ 0.577 µM) | 16 mg/L (≈ 36.9 µM) | 128 mg/L (≈ 295 µM) | 16 mg/L (≈ 36.9 µM) | MIC [2]: 0.25 mg/L (≈ 0.577 µM); MIC [22]: 0.25 mg/L (≈ 0.577 µM); MIC [23]: 64 mg/L (≈ 148 µM); MIC [24]: > 128 mg/L; MIC [25]: 0.125 mg/L (≈ 0.288 µM) |
| CCO/N=C1\CN(c2c(F)cc3c(=O)c(C(=O)O)cn4c3c2OC[C@@H]4C)CC1/C(N)=N\O (some centres undefined) | 0.25 mg/L (≈ 0.559 µM) | > 128 mg/L | > 128 mg/L | 32 mg/L (≈ 71.5 µM) | > 128 mg/L | > 128 mg/L | > 128 mg/L | 0.25 mg/L (≈ 0.559 µM) | > 128 mg/L | > 128 mg/L | 0.25 mg/L (≈ 0.559 µM) | > 128 mg/L | 0.5 mg/L (≈ 1.12 µM) | > 128 mg/L | > 128 mg/L | 64 mg/L (≈ 143 µM) | 0.25 mg/L (≈ 0.559 µM) | 16 mg/L (≈ 35.8 µM) | > 128 mg/L | 16 mg/L (≈ 35.8 µM) | MIC [2]: 0.25 mg/L (≈ 0.559 µM); MIC [22]: 0.5 mg/L (≈ 1.12 µM); MIC [23]: 64 mg/L (≈ 143 µM); MIC [24]: > 128 mg/L; MIC [25]: 0.25 mg/L (≈ 0.559 µM) |
| CCO/N=C1\CN(c2c(F)cc3c(=O)c(C(=O)O)cn(CC)c3c2F)CC1/C(N)=N\OCC (centres undefined) | > 128 mg/L | > 128 mg/L | > 128 mg/L | > 128 mg/L | > 128 mg/L | > 128 mg/L | > 128 mg/L | > 128 mg/L | > 128 mg/L | > 128 mg/L | > 128 mg/L | > 128 mg/L | > 128 mg/L | > 128 mg/L | > 128 mg/L | > 128 mg/L | > 128 mg/L | > 128 mg/L | > 128 mg/L | > 128 mg/L | MIC [22]: > 128 mg/L; MIC [23]: > 128 mg/L; MIC [24]: > 128 mg/L; MIC [25]: 8 mg/L (≈ 17.2 µM) |
| CO/N=C1\CN(c2c(F)cc3c(=O)c(C(=O)O)cn(C4CC4)c3c2F)CC1/C(N)=N\OC (centres undefined) | 0.25 mg/L (≈ 0.556 µM) | > 128 mg/L | > 128 mg/L | 4 mg/L (≈ 8.9 µM) | > 128 mg/L | > 128 mg/L | 16 mg/L (≈ 35.6 µM) | 0.25 mg/L (≈ 0.556 µM) | > 128 mg/L | > 128 mg/L | 0.125 mg/L (≈ 0.278 µM) | > 128 mg/L | 0.25 mg/L (≈ 0.556 µM) | > 128 mg/L | > 128 mg/L | 8 mg/L (≈ 17.8 µM) | 0.25 mg/L (≈ 0.556 µM) | 0.25 mg/L (≈ 0.556 µM) | 128 mg/L (≈ 285 µM) | 4 mg/L (≈ 8.9 µM) | MIC [2]: 0.25 mg/L (≈ 0.556 µM); MIC [22]: 0.125 mg/L (≈ 0.278 µM); MIC [23]: 8 mg/L (≈ 17.8 µM); MIC [24]: 64 mg/L (≈ 142 µM); MIC [25]: 0.125 mg/L (≈ 0.278 µM) |
| CCO/N=C(/N)C1CN(c2c(F)cc3c(=O)c(C(=O)O)cn(C4CC4)c3c2F)C/C1=N\OC (centres undefined) | 0.06 mg/L (≈ 0.129 µM) | > 128 mg/L | > 128 mg/L | > 128 mg/L | > 128 mg/L | > 128 mg/L | 32 mg/L (≈ 69 µM) | 0.06 mg/L (≈ 0.129 µM) | > 128 mg/L | > 128 mg/L | 0.06 mg/L (≈ 0.129 µM) | > 128 mg/L | 0.06 mg/L (≈ 0.129 µM) | > 128 mg/L | > 128 mg/L | > 128 mg/L | 0.06 mg/L (≈ 0.129 µM) | 2 mg/L (≈ 4.32 µM) | > 128 mg/L | 1 mg/L (≈ 2.16 µM) | MIC [2]: 0.06 mg/L (≈ 0.129 µM); MIC [22]: 0.06 mg/L (≈ 0.129 µM); MIC [23]: > 128 mg/L; MIC [24]: > 128 mg/L; MIC [25]: 0.06 mg/L (≈ 0.129 µM) |
| CCO/N=C1\CN(c2c(F)cc3c(=O)c(C(=O)O)cn(CCF)c3c2F)CC1/C(N)=N\O (centres undefined) | 0.5 mg/L (≈ 1.1 µM) | > 128 mg/L | > 128 mg/L | 8 mg/L (≈ 17.6 µM) | > 128 mg/L | > 128 mg/L | 4 mg/L (≈ 8.78 µM) | 0.5 mg/L (≈ 1.1 µM) | > 128 mg/L | > 128 mg/L | 0.5 mg/L (≈ 1.1 µM) | 4 mg/L (≈ 8.78 µM) | 0.5 mg/L (≈ 1.1 µM) | > 128 mg/L | > 128 mg/L | 16 mg/L (≈ 35.1 µM) | 0.5 mg/L (≈ 1.1 µM) | 4 mg/L (≈ 8.78 µM) | 128 mg/L (≈ 281 µM) | 0.5 mg/L (≈ 1.1 µM) | MIC [2]: 0.5 mg/L (≈ 1.1 µM); MIC [22]: 4 mg/L (≈ 8.78 µM); MIC [23]: 16 mg/L (≈ 35.1 µM); MIC [24]: > 128 mg/L; MIC [25]: 0.5 mg/L (≈ 1.1 µM) |

Reference: ChEMBL document CHEMBL1287651, “Synthesis and in vitro antibacterial activity of fluoroquinolone derivatives containing 3-(N'-alkoxycarbamimidoyl)-4-(alkoxyimino) pyrrolidines” (2010)
